Measurements reported in ChEMBL document CHEMBL1129970, “Biologically active conformer of the effector region of human C5a and modulatory effects of N-terminal receptor binding determinants on activity” (J Med Chem, 1997).
Blank lines part the entries; values can stand above or below the compound they belong to.

What was measured:
Homo sapiens [1] = species: Homo sapiens; experiment: Effective concentration to stimulate beta-glucuronidase release from human polymorphonuclear cells (PMN) (n=4); assay type: functional
In short: (§1)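 Human PMNs pretreated with cytochalasin B (5 μg/mL, 10 min, 37 °C), then 10⁶ cells stimulated for 60 min at 37 °C. β-Glucuronidase in the supernatant is assayed with 0.01 M p-nitrophenyl β-D-glucuronide (0.1 M acetate, pH 4, 18 h) in triplicate. Reaction stopped with glycine pH 10 and read at 415 nm. pD2 is taken from dose–response curves against the C5a EC50. Efficacy is given relative to C5a maximum (100%).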

Homo sapiens [2] = species: Homo sapiens; experiment: Effective concentration to induce smooth muscle contraction in human fetal artery; assay type: functional; conditions: Muscle tissue
In short: (§2)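 Human fetal artery smooth muscle contraction; full dose–response curves for recombinant human C5a or each peptide in the same tissue preparation. EC50 is the concentration giving 50% of the maximal response, read relative to the C5a maximum. pD2 = −log EC50 (M), averaged per peptide ± SE. Log potency ratio pD2(C5a) − pD2(peptide) is computed within each experiment. Relative potency = antilog(−Δ) × 100.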

Homo sapiens [3] = species: Homo sapiens; experiment: Tested for the ability to stimulate beta-glucuronidase release from human polymorphonuclear cells (PMN) (n=4); assay type: functional; in short: as §1
Homo sapiens [4] = species: Homo sapiens; experiment: Relative potency of peptide for human fetal artery was determined; assay type: functional; in short: as §2
Homo sapiens [5] = species: Homo sapiens; experiment: Log potency ratio [pD2(C5a)-pD2(peptide)] was determined in human fetal artery; assay type: functional; in short: as §2
Homo sapiens [6] = species: Homo sapiens; experiment: Relative potency of peptide to stimulate beta-glucuronidase release from human polymorphonuclear cells (PMN) (n=4); assay type: functional; in short: as §1
Homo sapiens [7] = species: Homo sapiens; experiment: Log potency ratio [pD2(C5a)-pD2(peptide)] was determined in human polymorphonuclear cells (PMN) (n=4); assay type: functional; in short: as §1
[8] = Selectivity of peptide was determined from antilog[pD2(fetal artery)-pD2 (PMN enzyme release)] (n=11); assay type: functional
In short: (§3)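 Selectivity = antilog[pD2(fetal artery) − pD2(PMN β-glucuronidase release)]. pD2 values come from full dose–response curves in each assay, each generated alongside C5a.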

Homo sapiens [9] = species: Homo sapiens; experiment: Maximum efficacy relative to C5a (100%) for human polymorphonuclear cells (PMN) was determined (n=4); assay type: functional; in short: as §1
Homo sapiens [10] = species: Homo sapiens; experiment: Spasmogenic activity was measured by the ability to induce smooth muscle contraction in human fetal artery; assay type: functional, Muscle tissue; in short: as §2
Homo sapiens [11] = species: Homo sapiens; experiment: Effective concentration to stimulate beta-glucuronidase release from human polymorphonuclear cells (PMN) (n=5); assay type: functional; in short: as §1
[12] = Selectivity of peptide was determined from antilog[pD2(fetal artery)-pD2 (PMN enzyme release)] (n=7); assay type: functional; in short: as §3
[13] = (§4) Selectivity of peptide was determined from antilog[pD2(fetal artery)-pD2 (PMN enzyme release)] (n=10); assay type: functional; in short: as §3
Homo sapiens [14] = species: Homo sapiens; experiment: Ratio of concentration agonist potency (EC50) to concentration inhibiting [125I]C5a binding (n=3); assay type: functional
In short: (§5)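 Competition binding on freshly isolated intact human PMNs (0.25 × 10⁶) with 20 pM [¹²⁵I]C5a plus unlabeled C5a or peptide. Buffer is 50 mM HEPES, 1 mM CaCl₂, 5 mM MgCl₂, 0.5% BSA. Incubation 60 min at 4 °C, then filtration, ice-cold washes and gamma counting, triplicates. Nonspecific binding defined with 1 mM peptide or 100 nM C5a. Relative affinity = antilog[−(log IC50 C5a − log IC50 peptide)] × 100. The potency/binding ratio is EC50 divided by the binding IC50.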

Homo sapiens [15] = species: Homo sapiens; experiment: Relative affinity for PMN receptor (n=3); assay type: functional; in short: as §5
Homo sapiens [16] = species: Homo sapiens; experiment: Log potency ratio [pD2(C5a)-pD2(peptide)] was determined for human polymorphonuclear cells (PMN) (n=4); assay type: functional; in short: as §1
Homo sapiens [17] = species: Homo sapiens; experiment: as §4; assay type: functional; in short: as §3
Homo sapiens [18] = species: Homo sapiens; experiment: Log potency ratio [log IC50(C5a)-log IC50(peptide)] was determined in human polymorphonuclear cells (PMN) (n=3); assay type: functional; in short: as §5

SMILES: CSCC[C@H](NC(=O)[C@@H]1CCCN1C(=O)[C@H](CCCCN)NC(=O)[C@H](Cc1ccccc1)NC(=O)[C@H](CO)NC(=O)[C@H](Cc1ccc(O)cc1)NC(=O)CNC(=O)CNC(=O)CNC(=O)[C@H](CCCCN)NC(=O)CNC(=O)[C@H](CCCCN)NC(=O)CNC(=O)[C@@H](N)CCCCN)C(=O)N1CCC[C@H]1C(=O)N[C@@H](CC(C)C)C(=O)N[C@H](C)C(=O)N[C@@H](CCCN=C(N)N)C(=O)O [listing 1 of 2 here]
EC50 (Homo sapiens [1]): 2000 nM
EC50 (Homo sapiens [2]): 70 nM

SMILES: CSCC[C@H](NC(=O)[C@@H]1CCCN1C(=O)[C@H](CCCCN)NC(=O)[C@H](Cc1ccccc1)NC(=O)[C@H](CO)NC(=O)[C@H](Cc1ccc(O)cc1)NC(=O)CNC(=O)CNC(=O)CNC(=O)[C@H](CCCCN)NC(=O)CNC(=O)[C@H](CCCCN)NC(=O)CNC(=O)[C@@H](N)CCCCN)C(=O)N1CCC[C@H]1C(=O)N[C@@H](CC(C)C)C(=O)N[C@H](C)C(=O)N[C@@H](CCCN=C(N)N)C(=O)O [listing 2 of 2 here]
pD2 (Homo sapiens [3]): 5.71
Potency (Homo sapiens [4]): 15%
Mean log concentration ratio (Homo sapiens [5]): 0.83
Potency (Homo sapiens [6]): 1.8%
Mean log concentration ratio (Homo sapiens [7]): 1.74
Selectivity [8]: 27
C5a max (Homo sapiens [9]): 177%
pD2 (Homo sapiens [10]): 7.14

SMILES: CSCC[C@H](NC(=O)[C@@H]1CCCN1C(=O)[C@H](CCCCN)NC(=O)[C@H](Cc1ccccc1)NC(=O)[C@H](CO)NC(=O)[C@H](Cc1ccc(O)cc1)NC(=O)CCCCCNC(=O)[C@H](Cc1c[nH]c2ccccc12)NC(=O)[C@@H](N)CC(=O)O)C(=O)N1CCC[C@H]1C(=O)N[C@@H](CC(C)C)C(=O)N[C@H](C)C(=O)N[C@@H](CCCN=C(N)N)C(=O)O
pD2 (Homo sapiens [3]): 5.14
Potency (Homo sapiens [4]): 8.5%
Mean log concentration ratio (Homo sapiens [5]): 0.91
Potency (Homo sapiens [6]): 0.5%
Mean log concentration ratio (Homo sapiens [7]): 2.3
C5a max (Homo sapiens [9]): 173%
pD2 (Homo sapiens [10]): 6.96
Selectivity [12]: 66

SMILES: CSCC[C@H](NC(=O)[C@@H]1CCCN1C(=O)[C@H](CCCCN)NC(=O)[C@H](Cc1ccccc1)NC(=O)[C@H](CO)NC(=O)[C@H](Cc1ccc(O)cc1)NC(=O)CCCCCNC(=O)[C@H](CCCCN)NC(=O)CNC(=O)[C@@H](N)CCCCN)C(=O)N1CCC[C@H]1C(=O)N[C@@H](CC(C)C)C(=O)N[C@H](C)C(=O)N[C@@H](CCCN=C(N)N)C(=O)O
pD2 (Homo sapiens [3]): 5.31
Potency (Homo sapiens [4]): 11%
Mean log concentration ratio (Homo sapiens [5]): 0.97
Potency (Homo sapiens [6]): 1%
Mean log concentration ratio (Homo sapiens [7]): 1.99
C5a max (Homo sapiens [9]): 156%
Selectivity [13]: 47
pD2 (Homo sapiens [10]): 6.98

SMILES: CSCC[C@H](NC(=O)[C@@H]1CCCN1C(=O)[C@H](CCCCN)NC(=O)[C@H](Cc1ccccc1)NC(=O)[C@H](CO)NC(=O)[C@H](Cc1ccc(O)cc1)NC(=O)CCCCCN)C(=O)N1CCC[C@H]1C(=O)N[C@@H](CC(C)C)C(=O)N[C@H](C)C(=O)N[C@@H](CCCN=C(N)N)C(=O)O
Ratio (Homo sapiens [14]): 0.6
pD2 (Homo sapiens [3]): 5.51
Potency (Homo sapiens [4]): 16%
Mean log concentration ratio (Homo sapiens [5]): 0.79
C5a affinity (Homo sapiens [15]): 0.005%
Potency (Homo sapiens [6]): 1.2%
C5a max (Homo sapiens [9]): 180%
Mean log concentration ratio (Homo sapiens [16]): 1.9
Selectivity (Homo sapiens [17]): 45
Mean log concentration ratio (Homo sapiens [18]): 4.33
pD2 (Homo sapiens [10]): 7.16

Further lines, results first:

EC50 (Homo sapiens [1]): 3900 nM
EC50 (Homo sapiens [2]): 200 nM
SMILES: CSCC[C@H](NC(=O)[C@@H]1CCCN1C(=O)[C@H](CCCCN)NC(=O)[C@H](Cc1ccccc1)NC(=O)[C@H](CO)NC(=O)[C@H](Cc1ccc(O)cc1)NC(=O)[C@H](CCCCN)NC(=O)CNC(=O)[C@H](CCCCN)NC(=O)CNC(=O)[C@@H](N)CCCCN)C(=O)N1CCC[C@H]1C(=O)N[C@@H](CC(C)C)C(=O)N[C@H](C)C(=O)N[C@@H](CCCN=C(N)N)C(=O)O

EC50 (Homo sapiens [2]): 100 nM
EC50 (Homo sapiens [11]): 2500 nM
SMILES: CSCC[C@H](NC(=O)[C@@H]1CCCN1C(=O)[C@H](CCCCN)NC(=O)[C@H](Cc1ccccc1)NC(=O)[C@H](CO)NC(=O)[C@H](Cc1ccc(O)cc1)NC(=O)CCCCCNC(=O)[C@H](Cc1c[nH]c2ccccc12)NC(=O)[C@@H](N)CCCCN)C(=O)N1CCC[C@H]1C(=O)N[C@@H](CC(C)C)C(=O)N[C@H](C)C(=O)N[C@@H](CCCN=C(N)N)C(=O)O

EC50 (Homo sapiens [1]): 6700 nM
EC50 (Homo sapiens [2]): 100 nM
SMILES: CSCC[C@H](NC(=O)[C@@H]1CCCN1C(=O)[C@H](CCCCN)NC(=O)[C@H](Cc1ccccc1)NC(=O)[C@H](CO)NC(=O)[C@H](Cc1ccc(O)cc1)NC(=O)CCCCCNC(=O)[C@H](CCCCN)NC(=O)CNC(=O)[C@H](CCCCN)NC(=O)CNC(=O)[C@@H](N)CCCCN)C(=O)N1CCC[C@H]1C(=O)N[C@@H](CC(C)C)C(=O)N[C@H](C)C(=O)N[C@@H](CCCN=C(N)N)C(=O)O
